{"source": "ChEMBL document CHEMBL1122426", "about": "“Radioiodine-labeled N,N-dimethyl-N'-(2-hydroxy-3-alkyl-5-iodobenzyl)-1,3-propanediamines for brain perfusion imaging” (J Med Chem, 1983)", "key": {"Rattus norvegicus [1]": {"species": "Rattus norvegicus", "test": "Effect of specific activity of compound on biodistribution in rats brain 1 hr after injection at the dose of 2.5 mg value expressed in average % dose per organ; value may range from 2.13 to 2.36", "type": "ADME, organism-based", "settings": "in vivo", "outline": "(§1)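 Rats received an intravenous injection of the I-125 labeled diamine with added unlabeled carrier (6.25, 2.5, 0.25 or 0.025 mg per dose). At 1 h, organs were counted. Percent dose per organ came from comparing tissue radioactivity with diluted aliquots of the injected dose. Values are the average and range of 3 rats. Brain/blood ratio was taken from % dose per gram, calculated using mean organ weights (brain 1.65 g; blood 18 g).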"}, "Rattus norvegicus [2]": {"species": "Rattus norvegicus", "test": "Effect of specific activity of compound on biodistribution in rats liver 1 hr after injection at the dose of 0.25 mg value expressed in average % dose per organ; value may range from 8.01 to 9.52", "type": "ADME, organism-based", "settings": "in vivo", "outline": "as §1"}, "[3]": {"test": "Biodistribution of [125I]- compound in a monkey lungs.1h after intravenous injection. the value expressed in %dose/gram", "settings": "simiiformes, in vivo"}, "Rattus norvegicus [4]": {"test_system": "Rattus norvegicus", "test": "Biodistribution of I-125 labeled compound in rat brain to blood ratio, 2 min after intravenous injection, value expressed in % dose per gram ratio", "type": "ADME, organism-based", "outline": "(§2)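 Rats given I-125 diamine iv; tissue activity at 2 min or 1 h compared with diluted injected-dose aliquots. % dose per gram approximated as % dose per organ divided by mean organ weight (brain 1.65 g; blood 18 g). Ratio taken from the per-gram values.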"}, "Rattus norvegicus [5]": {"species": "Rattus norvegicus", "test": "Effect of specific activity of compound on biodistribution in rats heart 1 hr after injection at the dose of 0.25 mg value expressed in average % dose per organ 0.69 to 0.74", "type": "ADME, organism-based", "settings": "in vivo", "outline": "as §1"}, "[6]": {"test": "Biodistribution of [125I]- compound in a monkey brain to blood ratio 1 hr after intravenous injection. the value expressed in %dose/gram", "settings": "simiiformes, in vivo"}, "[7]": {"test": "Biodistribution of [125I]- compound in a monkey heart. 1 hr after intravenous injection. the value expressed in %dose/gram", "settings": "simiiformes, in vivo"}, "Rattus norvegicus [8]": {"test_system": "Rattus norvegicus", "test": "Biodistribution of I-125 labeled compound in rat thyroid, 2 min after intravenous injection. value expressed in average % dose per organ; value may range from 0.20 to 0.23", "type": "ADME, organism-based, Thyroid gland", "settings": "in vivo"}, "[9]": {"test": "Biodistribution of [125I]- compound in a monkey liver. 1 hr after intravenous injection. the value expressed in %dose/organ", "settings": "simiiformes, in vivo"}, "Rattus norvegicus [10]": {"species": "Rattus norvegicus", "test": "Effect of specific activity of compound on biodistribution in rats muscle 1 hr after injection at the dose of 0.25 mg value expressed in average % dose per organ; value may range from 11.0 to 13.4", "type": "ADME, organism-based, Muscle tissue", "settings": "in vivo", "outline": "as §1"}, "[11]": {"test": "Biodistribution of [125I]- compound in a monkey muscle. 1 hr after intravenous injection. the value expressed in %dose/gram", "settings": "simiiformes, in vivo"}, "Rattus norvegicus [12]": {"test_system": "Rattus norvegicus", "test": "Biodistribution of I-125 labeled compound in rat brain, 2 min after intravenous injection. value expressed in average % dose per organ; value may range from 1.71 to 1.95", "type": "ADME, organism-based", "settings": "in vivo"}, "Rattus norvegicus [13]": {"species": "Rattus norvegicus", "test": "Effect of specific activity of compound on biodistribution in rats heart 1 hr after injection at the dose of 2.5 mg value expressed in average % dose per organ; value may range from 0.34 to 0.42", "type": "ADME, organism-based", "settings": "in vivo", "outline": "as §1"}, "Rattus norvegicus [14]": {"test_system": "Rattus norvegicus", "test": "Biodistribution of I-125 labeled compound in rat heart, 2 min after intravenous injection. value expressed in average % dose per organ; value may range from 3.03 to 3.55", "type": "ADME, organism-based", "settings": "in vivo"}, "Rattus norvegicus [15]": {"species": "Rattus norvegicus", "test": "Effect of specific activity of compound on biodistribution in rats brain to blood ratio after injection at the dose of 0.025 mg value expressed in % dose per gram ratio", "type": "ADME, organism-based", "outline": "as §1"}, "Rattus norvegicus [16]": {"species": "Rattus norvegicus", "test": "Effect of specific activity of compound on biodistribution in rats blood 1 hr after injection at the dose of 6.25 mg value expressed in average % dose per organ; value may range from 0.55 to 0.64", "type": "ADME, organism-based", "settings": "in vivo", "outline": "as §1"}, "Rattus norvegicus [17]": {"species": "Rattus norvegicus", "test": "Effect of specific activity of compound on biodistribution in rats lungs 1 hr after injection at the dose of 0.25 mg value expressed in average % dose per organ; value may range from 12.0 to 20.3", "type": "ADME, organism-based, Lung", "settings": "in vivo", "outline": "as §1"}, "[18]": {"test": "Biodistribution of [125I]- compound in a monkey spleen. 1 hr after intravenous injection. the value expressed in %dose/gram", "settings": "simiiformes, in vivo"}, "[19]": {"test": "Biodistribution of […] compound in a monkey heart. 1 hr after intravenous injection. the value expressed in%dose/organ", "type": "ADME, organism-based", "settings": "simiiformes, in vivo", "outline": "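Monkey sedated with ketamine and anesthetized with nembutal, then given ~100 μCi [125I] label (~7 mCi/mg) intravenously. Killed 1 h later by nembutal overdose. Organs dissected, weighed and counted. % dose per organ found against diluted injected-dose aliquots; % dose per gram also reported; brain/blood from per-gram values. Single animal.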"}, "Rattus norvegicus [20]": {"species": "Rattus norvegicus", "test": "Effect of specific activity of compound on biodistribution in rats lungs 1 hr after injection at the dose of 2.5 mg value expressed in average % dose per organ; value may range from 5.89 to 8.67", "type": "ADME, organism-based, Lung", "settings": "in vivo", "outline": "as §1"}, "Rattus norvegicus [21]": {"species": "Rattus norvegicus", "test": "Distribution coefficient at pH 7.0 in rat", "type": "ADME, organism-based", "outline": "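Octanol/buffer partition: I-125 labeled diamine mixed with 3 g each of 1-octanol and 0.1 M phosphate buffer at pH 7.0 or 7.4, vortexed 3× 1 min, centrifuged 5 min. Two 0.5 g samples of each layer counted. Value is cpm/g octanol over cpm/g buffer, usually repeated three times.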"}, "[22]": {"test": "Biodistribution of [125I]- compound in a monkey liver. 1 hr after intravenous injection. the value expressed in %dose/gram", "settings": "simiiformes, in vivo"}, "Rattus norvegicus [23]": {"species": "Rattus norvegicus", "test": "Effect of specific activity of compound on biodistribution in rats muscle 1 hr after injection at the dose of 6.25 mg value expressed in average % dose per organ; value may range from 11.5 to 12.9", "type": "ADME, organism-based, Muscle tissue", "settings": "in vivo", "outline": "as §1"}, "Rattus norvegicus [24]": {"species": "Rattus norvegicus", "test": "Effect of specific activity of compound on biodistribution in rats brain to blood ratio 1 hr after injection at the dose of 6.25 mg value expressed in % dose per gram ratio", "type": "ADME, organism-based", "outline": "as §1"}, "[25]": {"test": "Biodistribution of [125I]- compound in a monkey blood. 1 hr after intravenous injection. the value expressed in %dose/gram", "settings": "simiiformes, in vivo"}, "Rattus norvegicus [26]": {"species": "Rattus norvegicus", "test": "Effect of specific activity of compound on biodistribution in rats blood 1 hr after injection at the dose of 2.5 mg value expressed in average % dose per organ; value may range from 0.58 to 0.71", "type": "ADME, organism-based", "settings": "in vivo", "outline": "as §1"}, "Rattus norvegicus [27]": {"species": "Rattus norvegicus", "test": "Effect of specific activity of compound on biodistribution in rats liver 1 hr after injection at the dose of 2.5 mg value expressed in average % dose per organ; value may range from 17.1 to 20.7", "type": "ADME, organism-based", "settings": "in vivo", "outline": "as §1"}, "Rattus norvegicus [28]": {"species": "Rattus norvegicus", "test": "Effect of specific activity of compound on biodistribution in rats brain to blood ratio 1 hr after injection at the dose of 0.25 mg value expressed in % dose per gram ratio", "type": "ADME, organism-based", "outline": "as §1"}, "Rattus norvegicus [29]": {"test_system": "Rattus norvegicus", "test": "Biodistribution of I-125 labeled compound in rat brain to blood ratio, 1 hr after intravenous injection. value expressed in % dose per gram ratio", "type": "ADME, organism-based", "outline": "as §2"}}}
{"smiles": "Cc1cc(I)cc(CNCCCN(C)C)c1O", "values": [{"measurement": "Average dose per organ", "setting": "Rattus norvegicus [1]", "value": 2.21, "unit": "%"}, {"measurement": "Average dose per organ", "setting": "Rattus norvegicus [2]", "value": 8.54, "unit": "%"}, {"measurement": "Dose/g", "setting": "[3]", "value": 1.05, "unit": "%"}, {"measurement": "Ratio", "setting": "Rattus norvegicus [4]", "value": 7.35, "unit": "%"}, {"measurement": "Average dose per organ", "setting": "Rattus norvegicus [5]", "value": 0.72, "unit": "%"}, {"measurement": "Ratio", "setting": "[6]", "value": 17.5}, {"measurement": "Dose/g", "setting": "[7]", "value": 0.218, "unit": "%"}, {"measurement": "Average dose per organ", "setting": "Rattus norvegicus [8]", "value": 0.22, "unit": "%"}, {"measurement": "Dose per organ", "setting": "[9]", "value": 19.7, "unit": "%"}, {"measurement": "Average dose per organ", "setting": "Rattus norvegicus [10]", "value": 12.1, "unit": "%"}, {"measurement": "Dose/g", "setting": "[11]", "value": 0.00491, "unit": "%"}, {"measurement": "Average dose per organ", "setting": "Rattus norvegicus [12]", "value": 1.8, "unit": "%"}, {"measurement": "Average dose per organ", "setting": "Rattus norvegicus [13]", "value": 0.38, "unit": "%"}, {"measurement": "Average dose per organ", "setting": "Rattus norvegicus [14]", "value": 3.23, "unit": "%"}, {"measurement": "Ratio", "setting": "Rattus norvegicus [15]", "value": 17.6, "unit": "%"}, {"measurement": "Average dose per organ", "setting": "Rattus norvegicus [16]", "value": 0.61, "unit": "%"}, {"measurement": "Average dose per organ", "setting": "Rattus norvegicus [17]", "value": 15.2, "unit": "%"}, {"measurement": "Dose/g", "setting": "[18]", "value": 0.267, "unit": "%"}, {"measurement": "Dose per organ", "setting": "[19]", "value": 5.39, "unit": "%"}, {"measurement": "Average dose per organ", "setting": "Rattus norvegicus [20]", "value": 6.87, "unit": "%"}, {"measurement": "Distribution coefficient", "setting": "Rattus norvegicus [21]", "value": 3.39}, {"measurement": "Dose/g", "setting": "[22]", "value": 0.149, "unit": "%"}, {"measurement": "Average dose per organ", "setting": "Rattus norvegicus [23]", "value": 12.3, "unit": "%"}, {"measurement": "Ratio", "setting": "Rattus norvegicus [24]", "value": 43, "unit": "%"}, {"measurement": "Dose/g", "setting": "[25]", "value": 0.002, "unit": "%"}, {"measurement": "Average dose per organ", "setting": "Rattus norvegicus [26]", "value": 0.65, "unit": "%"}, {"measurement": "Average dose per organ", "setting": "Rattus norvegicus [27]", "value": 18.9, "unit": "%"}, {"measurement": "Ratio", "setting": "Rattus norvegicus [28]", "value": 22.8, "unit": "%"}, {"measurement": "Ratio", "setting": "Rattus norvegicus [29]", "value": 19.7, "unit": "%"}]}
